Source: ChEMBL document CHEMBL1147572, “Synthesis, SAR, and antitumor properties of diamino-C,N-diarylpyrimidine positional isomers: inhibitors of lysophosphatidic acid acyltransferase-beta” (Bioorg Med Chem Lett, 2004)

Experiments:
[1] = test system: DU-145; experiment: In vitro inhibitory activity against DU 145 cell line proliferation; assay type: functional, cell-based; conditions: Homo sapiens
Procedure, shortened: (§1)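 Cell proliferation measured with a CyQuant fluorescent DNA-dye kit, following the method of an earlier report.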

[2] = test system: K562; experiment: In vitro inhibitory activity against K-562 cell line proliferation; assay type: functional, cell-based; conditions: Homo sapiens; procedure, shortened: as §1
[3] = test system: Lewis lung carcinoma cell line; experiment: In vitro inhibitory activity against murine Lewis lung tumor LL2 cell line; assay type: functional, cell-based; conditions: Mus musculus
[4] = target: T1, 1-acyl-sn-glycerol-3-phosphate acyltransferase beta (Homo sapiens, UniProt O15120); experiment: Inhibitory activity against Lysophosphatidic acid acyltransferase-beta expressed in Sf9 insect cell membranes
T1 sequence (O15120 whole entry): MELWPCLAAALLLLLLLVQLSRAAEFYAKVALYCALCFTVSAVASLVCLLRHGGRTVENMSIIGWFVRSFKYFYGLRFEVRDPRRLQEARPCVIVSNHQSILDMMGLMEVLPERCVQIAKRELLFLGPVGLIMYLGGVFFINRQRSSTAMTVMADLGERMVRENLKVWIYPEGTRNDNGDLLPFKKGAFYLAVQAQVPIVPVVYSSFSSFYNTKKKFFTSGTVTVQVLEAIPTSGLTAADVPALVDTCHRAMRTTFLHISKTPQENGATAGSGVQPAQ
Procedure, shortened: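 LPAAT-β overexpressed in Sf9 insect cell membranes. Enzyme activity read colorimetrically with DTNB (5,5'-dithiobis(2-nitrobenzoic acid)).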

[5] = test system: Mus musculus; experiment: Tumor growth delay against Lewis lung tumor LL2 cell line at 100 mg/kg q1d*4 intravenously in mice; conditions: route intravenous
[6] = target: T2, 1-acyl-sn-glycerol-3-phosphate acyltransferase alpha (Homo sapiens) (UniProt Q99943); experiment: Inhibitory activity against lysophosphatidic acid acyltransferase-alpha at 40 uM concentration
T2 sequence (whole entry): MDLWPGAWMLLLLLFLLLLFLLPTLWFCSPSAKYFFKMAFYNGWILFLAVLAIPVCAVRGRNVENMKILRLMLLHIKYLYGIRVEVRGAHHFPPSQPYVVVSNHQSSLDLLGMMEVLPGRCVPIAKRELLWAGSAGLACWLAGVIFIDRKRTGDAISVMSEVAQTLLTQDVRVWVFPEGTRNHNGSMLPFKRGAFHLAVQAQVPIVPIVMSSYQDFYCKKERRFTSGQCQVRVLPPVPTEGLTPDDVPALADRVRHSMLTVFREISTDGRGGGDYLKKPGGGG
Procedure, shortened: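 LPAAT-α overexpressed in Sf9 insect cell membranes in the same way. Activity read colorimetrically with DTNB. Inhibition recorded at 40 μM.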

| Structure (SMILES) | IC50 [1] | IC50 [2] | IC50 [3] | IC50 [4] | TGD [5] | inhibition [6] |
| --- | --- | --- | --- | --- | --- | --- |
| Cc1ccc(Cl)cc1-c1cc(Nc2ccc(C(F)(F)F)cc2)nc(N)n1 | 230 nM | 140 nM | 160 nM | 140 nM | 6 days | – |
| CCOc1ccc(Br)cc1-c1cc(Nc2ccc(/C(C)=N\O)cc2)nc(N)n1 | < 50 nM | < 50 nM | – | 84 nM | – | – |
| Cc1ccc(O)cc1-c1cc(Nc2ccc(Cl)cc2)nc(N)n1 | – | – | – | 8300 nM | – | – |
| CCOc1ccc(Br)cc1-c1cc(Nc2ccc(C(=N)N)cc2)nc(N)n1 | – | – | – | > 5000 nM | – | – |
| Cc1ccc(Cl)cc1-c1cc(Nc2ccc(Cl)cc2)nc(N)n1 | 120 nM | 60 nM | – | 22 nM | – | – |
| COc1ccc(Cl)cc1-c1cc(N)nc(Nc2ccc3c[nH]nc3c2)n1 | > 10000 nM | > 10000 nM | – | – | – | – |
| CCOc1ccc(Cl)cc1-c1cc(Nc2ccc(Cl)cc2)nc(N)n1 | 70 nM | < 12 nM | – | – | – | – |
| CCOc1ccc(Br)cc1-c1cc(Nc2ccc(CC(=O)O)cc2)nc(N)n1 | > 1000 nM | > 1000 nM | – | 210 nM | – | – |
| CCOc1ccc(Cl)cc1-c1cc(Nc2ccc(CCO)cc2)nc(N)n1 | 70 nM | < 50 nM | – | – | – | – |
| Nc1nc(Nc2ccc(Cl)cc2)cc(-c2cc(Cl)ccc2Cl)n1 | 190 nM | < 100 nM | – | – | – | – |
| CCOc1ccc(Br)cc1-c1cc(Nc2ccc(CC(=O)NO)cc2)nc(N)n1 | > 1000 nM | > 1000 nM | – | 400 nM | – | – |
| CCOc1ccc(Br)cc1-c1cc(Nc2cccc(C#N)c2)nc(N)n1 | > 1000 nM | 350 nM | – | 720 nM | – | – |
| COc1ccc(Cl)cc1-c1cc(Nc2ccc(Cl)cc2)nc(N)n1 | 500 nM | 150 nM | – | – | – | – |
| COc1ccc(Cl)cc1-c1cc(N)nc(Nc2ccc(Br)cc2)n1 | > 10000 nM | 3000 nM | – | 2300 nM | – | – |
| COc1ccc(Cl)cc1-c1cc(Nc2ccc3c[nH]nc3c2)nc(N)n1 | 1000 nM | 250 nM | – | – | – | – |
| COc1ccc(Cl)cc1-c1cc(Nc2ccc(Br)cc2)nc(N)n1 | 250 nM | 150 nM | – | 28 nM | – | – |
| Nc1nc(Nc2ccc(Cl)cc2)cc(-c2cc(Br)ccc2O)n1 | > 1000 nM | > 1000 nM | – | – | – | – |
| Cc1ccc(Cl)cc1-c1cc(Nc2cccc(Br)c2)nc(N)n1 | 400 nM | 200 nM | – | 610 nM | – | – |
| CCOc1ccc(Cl)cc1-c1cc(Nc2ccc([N+](=O)[O-])cc2)nc(N)n1 | 350 nM | 180 nM | – | – | – | – |
| COc1ccc(Cl)cc1-c1nc(N)cc(Nc2ccc(Br)cc2)n1 | 800 nM | 150 nM | – | – | – | – |
| CCOc1ccc(Br)cc1-c1cc(Nc2ccc(Cl)cc2)nc(N)n1 | 80 nM | 50 nM | – | 16 nM | – | 50% |

| Structure (SMILES) | IC50 [1] | IC50 [2] | IC50 [3] | IC50 [4] | TGD [5] | inhibition [6] |
| --- | --- | --- | --- | --- | --- | --- |
| CCOc1ccc(Cl)cc1-c1cc(Nc2ccc(CC(=O)O)cc2)nc(N)n1 | > 1000 nM | > 1000 nM | – | 580 nM | – | – |
| COc1ccc(Cl)cc1-c1nc(N)cc(Nc2ccc(Cl)cc2)n1 | 5000 nM | 750 nM | – | 7000 nM | – | – |
| CCOc1ccc(Br)cc1-c1cc(Nc2ccc(/C(C)=N\OC)cc2)nc(N)n1 | > 1000 nM | > 1000 nM | – | 970 nM | – | – |
| CCOc1ccc(Br)cc1-c1cc(Nc2ccc(C(N)=O)cc2)nc(N)n1 | – | – | – | 750 nM | – | – |
| CCOc1ccc(Cl)cc1-c1cc(Nc2ccc3c[nH]nc3c2)nc(N)n1 | 200 nM | < 100 nM | – | – | – | – |
| COc1ccc(Cl)cc1-c1cc(N)nc(Nc2ccc(Cl)cc2)n1 | > 10000 nM | 3000 nM | – | 7000 nM | – | – |
| COc1ccc(Cl)cc1-c1nc(N)cc(Nc2ccc3c[nH]nc3c2)n1 | > 10000 nM | 5500 nM | – | – | – | – |
| CCOc1ccc(Cl)cc1-c1cc(Nc2ccc(CO)cc2)nc(N)n1 | 40 nM | < 12 nM | – | – | – | – |
| CCOc1ccc(Cl)cc1-c1cc(Nc2cccc([N+](=O)[O-])c2)nc(N)n1 | > 1000 nM | 450 nM | – | 640 nM | – | – |
| CCOc1ccc(Br)cc1-c1cc(Nc2ccc(B(O)O)cc2)nc(N)n1 | 500 nM | 200 nM | – | 91 nM | – | – |
| Cc1ccc(Br)cc1-c1cc(Nc2ccc(Br)cc2)nc(N)n1 | 110 nM | 70 nM | – | – | – | – |
| CCOc1ccc(Br)cc1-c1cc(Nc2ccc(C(=O)NO)cc2)nc(N)n1 | > 1000 nM | 700 nM | – | – | – | – |
| CCOc1ccc(Br)cc1-c1cc(Nc2ccc(C#N)cc2)nc(N)n1 | 400 nM | 70 nM | – | 17 nM | – | – |
| CCOc1ccc(Br)cc1-c1cc(Nc2ccc(C(=O)O)cc2)nc(N)n1 | – | – | – | 2700 nM | – | – |
| Cc1ccc(Br)cc1-c1cc(Nc2ccc(Cl)cc2)nc(N)n1 | 100 nM | 70 nM | – | – | – | – |
| CCOc1ccc(Br)cc1-c1cc(Nc2ccc(C(C)=O)cc2)nc(N)n1 | 90 nM | 50 nM | – | – | – | – |
| CCOc1ccc(Br)cc1-c1cc(Nc2ccccc2)nc(N)n1 | > 1000 nM | 260 nM | – | 120 nM | – | – |
| CCOc1ccc(Cl)cc1-c1cc(Nc2ccc(CCCO)cc2)nc(N)n1 | > 1000 nM | > 1000 nM | – | – | – | – |
| Cc1ccc(Cl)cc1-c1cc(Nc2ccc(Br)cc2)nc(N)n1 | 130 nM | 60 nM | – | – | – | – |
| Cc1ccc(F)cc1-c1cc(Nc2ccc(Cl)cc2)nc(N)n1 | > 1000 nM | 250 nM | – | 150 nM | – | – |
| Nc1nc(Nc2ccc(Cl)cc2)cc(-c2cc(Cl)ccc2O)n1 | – | – | – | 10000 nM | – | – |
